Measured values reported in ChEMBL document CHEMBL1127395, “Synthesis and antimicrobial activity of novel 3-[(aminopyrimidiniumyl)thio]methyl cephalosporins” (1994).
Values after ≈ are worked out from the molar mass of the structure shown.

Each compound was assayed on Escherichia coli (assay: In vitro minimum inhibitory concentration for Escherichia coli (ATCC-10536) by agar dilution method). Settings: Escherichia coli; read-out: MIC.
Assay type: functional
Summary of the method: (§1)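 Two-fold serial dilutions of each compound dispersed in Mueller-Hinton agar; plates spot-inoculated with 2 μL of standard test strain at 10^7 CFU/mL, incubated 37 °C for 20 h; MIC read as lowest concentration inhibiting growth.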

| Compound | MIC |
| --- | --- |
| C[n+]1c(O)cc(O)nc1SCC1=C(C(=O)[O-])N2C(=O)C(NC(=O)/C(=N\OC(C)(C)C(=O)O)c3cnc(N)s3)C2SC1 (stereo not drawn) | 4 µg/mL (≈ 6.39 µM) |
| CCn1cc[n+]2c(SCC3=C(C(=O)[O-])N4C(=O)C(NC(=O)/C(=N\OC(C)(C)C(=O)O)c5cnc(N)s5)C4SC3)nc(N)cc12 (stereo not drawn) | 0.06 µg/mL (≈ 0.0907 µM) |
| CC(C)(O/N=C(\C(=O)NC1C(=O)N2C(C(=O)O)=C(CSc3nccc(O)n3)CSC12)c1cnc(N)s1)C(=O)O (stereo not drawn) | 8 µg/mL (≈ 13.4 µM) |
| CC(C)(O/N=C(\C(=O)NC1C(=O)N2C(C(=O)[O-])=C(CSc3nc(N)cc[n+]3N)CSC12)c1cnc(N)s1)C(=O)O (stereo not drawn) | 0.06 µg/mL (≈ 0.0984 µM) |

What follows are compounds tested on Serratia marcescens (assay: In vitro minimum inhibitory concentration for Serratia marcescens (ATCC-27117) by agar dilution method). Settings: Serratia marcescens; read-out: MIC.
Assay type: functional
Summary of the method: as §1

| Compound | MIC |
| --- | --- |
| C[n+]1c(O)cc(O)nc1SCC1=C(C(=O)[O-])N2C(=O)C(NC(=O)/C(=N\OC(C)(C)C(=O)O)c3cnc(N)s3)C2SC1 (stereo not drawn) | 16 µg/mL (≈ 25.6 µM) |
| CCn1cc[n+]2c(SCC3=C(C(=O)[O-])N4C(=O)C(NC(=O)/C(=N\OC(C)(C)C(=O)O)c5cnc(N)s5)C4SC3)nc(N)cc12 (stereo not drawn) | 0.13 µg/mL (≈ 0.196 µM) |
| CC(C)(O/N=C(\C(=O)NC1C(=O)N2C(C(=O)O)=C(CSc3nccc(O)n3)CSC12)c1cnc(N)s1)C(=O)O (stereo not drawn) | 16 µg/mL (≈ 26.9 µM) |
| CC(C)(O/N=C(\C(=O)NC1C(=O)N2C(C(=O)[O-])=C(CSc3nc(N)cc[n+]3N)CSC12)c1cnc(N)s1)C(=O)O (stereo not drawn) | 0.13 µg/mL (≈ 0.213 µM) |

What follows are compounds tested on Klebsiella pneumoniae (assay: In vitro minimum inhibitory concentration for Klebsiella pneumoniae (ATCC-10031) by agar dilution method). Settings: Klebsiella pneumoniae; read-out: MIC.
Assay type: functional

| Compound | MIC |
| --- | --- |
| C[n+]1c(O)cc(O)nc1SCC1=C(C(=O)[O-])N2C(=O)C(NC(=O)/C(=N\OC(C)(C)C(=O)O)c3cnc(N)s3)C2SC1 (stereo not drawn) | 2 µg/mL (≈ 3.2 µM) |
| CCn1cc[n+]2c(SCC3=C(C(=O)[O-])N4C(=O)C(NC(=O)/C(=N\OC(C)(C)C(=O)O)c5cnc(N)s5)C4SC3)nc(N)cc12 (stereo not drawn) | 0.06 µg/mL (≈ 0.0907 µM) |
| CC(C)(O/N=C(\C(=O)NC1C(=O)N2C(C(=O)O)=C(CSc3nccc(O)n3)CSC12)c1cnc(N)s1)C(=O)O (stereo not drawn) | 8 µg/mL (≈ 13.4 µM) |
| CC(C)(O/N=C(\C(=O)NC1C(=O)N2C(C(=O)[O-])=C(CSc3nc(N)cc[n+]3N)CSC12)c1cnc(N)s1)C(=O)O (stereo not drawn) | 0.03 µg/mL (≈ 0.0492 µM) |

The compounds below were run on Citrobacter freundii (assay: In vitro minimum inhibitory concentration for Citrobacter freundii (ATCC-8090) by agar dilution method). Settings: Citrobacter freundii; read-out: MIC.
Assay type: functional
Summary of the method: as §1

| Compound | MIC |
| --- | --- |
| C[n+]1c(O)cc(O)nc1SCC1=C(C(=O)[O-])N2C(=O)C(NC(=O)/C(=N\OC(C)(C)C(=O)O)c3cnc(N)s3)C2SC1 (stereo not drawn) | 4 µg/mL (≈ 6.39 µM) |
| CCn1cc[n+]2c(SCC3=C(C(=O)[O-])N4C(=O)C(NC(=O)/C(=N\OC(C)(C)C(=O)O)c5cnc(N)s5)C4SC3)nc(N)cc12 (stereo not drawn) | 0.06 µg/mL (≈ 0.0907 µM) |
| CC(C)(O/N=C(\C(=O)NC1C(=O)N2C(C(=O)O)=C(CSc3nccc(O)n3)CSC12)c1cnc(N)s1)C(=O)O (stereo not drawn) | 8 µg/mL (≈ 13.4 µM) |
| CC(C)(O/N=C(\C(=O)NC1C(=O)N2C(C(=O)[O-])=C(CSc3nc(N)cc[n+]3N)CSC12)c1cnc(N)s1)C(=O)O (stereo not drawn) | 0.03 µg/mL (≈ 0.0492 µM) |

Each compound was assayed on Proteus vulgaris (assay: In vitro minimum inhibitory concentration for Proteus vulgaris (ATCC-6059) by agar dilution method). Settings: Proteus vulgaris; read-out: MIC.
Assay type: functional
Summary of the method: as §1

| Compound | MIC |
| --- | --- |
| C[n+]1c(O)cc(O)nc1SCC1=C(C(=O)[O-])N2C(=O)C(NC(=O)/C(=N\OC(C)(C)C(=O)O)c3cnc(N)s3)C2SC1 (stereo not drawn) | 0.5 µg/mL (≈ 0.799 µM) |
| CCn1cc[n+]2c(SCC3=C(C(=O)[O-])N4C(=O)C(NC(=O)/C(=N\OC(C)(C)C(=O)O)c5cnc(N)s5)C4SC3)nc(N)cc12 (stereo not drawn) | 0.06 µg/mL (≈ 0.0907 µM) |
| CC(C)(O/N=C(\C(=O)NC1C(=O)N2C(C(=O)O)=C(CSc3nccc(O)n3)CSC12)c1cnc(N)s1)C(=O)O (stereo not drawn) | 2 µg/mL (≈ 3.36 µM) |
| CC(C)(O/N=C(\C(=O)NC1C(=O)N2C(C(=O)[O-])=C(CSc3nc(N)cc[n+]3N)CSC12)c1cnc(N)s1)C(=O)O (stereo not drawn) | 0.03 µg/mL (≈ 0.0492 µM) |

These compounds were tested on Salmonella typhimurium (assay: In vitro minimum inhibitory concentration for Salmonella Typhimurium (ATCC-14028) by agar dilution method). Settings: Salmonella enterica; read-out: MIC.
Assay type: functional, Salmonella enterica subsp. enterica serovar Typhimurium
Summary of the method: as §1

| Compound | MIC |
| --- | --- |
| C[n+]1c(O)cc(O)nc1SCC1=C(C(=O)[O-])N2C(=O)C(NC(=O)/C(=N\OC(C)(C)C(=O)O)c3cnc(N)s3)C2SC1 (stereo not drawn) | 16 µg/mL (≈ 25.6 µM) |
| CCn1cc[n+]2c(SCC3=C(C(=O)[O-])N4C(=O)C(NC(=O)/C(=N\OC(C)(C)C(=O)O)c5cnc(N)s5)C4SC3)nc(N)cc12 (stereo not drawn) | 0.13 µg/mL (≈ 0.196 µM) |
| CC(C)(O/N=C(\C(=O)NC1C(=O)N2C(C(=O)O)=C(CSc3nccc(O)n3)CSC12)c1cnc(N)s1)C(=O)O (stereo not drawn) | 64 µg/mL (≈ 107 µM) |
| CC(C)(O/N=C(\C(=O)NC1C(=O)N2C(C(=O)[O-])=C(CSc3nc(N)cc[n+]3N)CSC12)c1cnc(N)s1)C(=O)O (stereo not drawn) | 0.13 µg/mL (≈ 0.213 µM) |

Each compound was assayed on Pseudomonas aeruginosa (assay: In vitro minimum inhibitory concentration for Pseudomonas aeruginosa (ATCC-27853) by agar dilution method). Settings: Pseudomonas aeruginosa; read-out: MIC.
Assay type: functional
Summary of the method: as §1

| Compound | MIC |
| --- | --- |
| C[n+]1c(O)cc(O)nc1SCC1=C(C(=O)[O-])N2C(=O)C(NC(=O)/C(=N\OC(C)(C)C(=O)O)c3cnc(N)s3)C2SC1 (stereo not drawn) | 16 µg/mL (≈ 25.6 µM) |
| CCn1cc[n+]2c(SCC3=C(C(=O)[O-])N4C(=O)C(NC(=O)/C(=N\OC(C)(C)C(=O)O)c5cnc(N)s5)C4SC3)nc(N)cc12 (stereo not drawn) | 2 µg/mL (≈ 3.02 µM) |
| CC(C)(O/N=C(\C(=O)NC1C(=O)N2C(C(=O)O)=C(CSc3nccc(O)n3)CSC12)c1cnc(N)s1)C(=O)O (stereo not drawn) | > 128 µg/mL |
| CC(C)(O/N=C(\C(=O)NC1C(=O)N2C(C(=O)[O-])=C(CSc3nc(N)cc[n+]3N)CSC12)c1cnc(N)s1)C(=O)O (stereo not drawn) | 1 µg/mL (≈ 1.64 µM) |

These compounds were tested on Staphylococcus epidermidis (assay: In vitro minimum inhibitory concentration for Staphylococcus epidermidis (ATCC-12228) by agar dilution method). Settings: Staphylococcus epidermidis; read-out: MIC.
Assay type: functional
Summary of the method: as §1

| Compound | MIC |
| --- | --- |
| C[n+]1c(O)cc(O)nc1SCC1=C(C(=O)[O-])N2C(=O)C(NC(=O)/C(=N\OC(C)(C)C(=O)O)c3cnc(N)s3)C2SC1 (stereo not drawn) | > 128 µg/mL |
| CCn1cc[n+]2c(SCC3=C(C(=O)[O-])N4C(=O)C(NC(=O)/C(=N\OC(C)(C)C(=O)O)c5cnc(N)s5)C4SC3)nc(N)cc12 (stereo not drawn) | 2 µg/mL (≈ 3.02 µM) |
| CC(C)(O/N=C(\C(=O)NC1C(=O)N2C(C(=O)O)=C(CSc3nccc(O)n3)CSC12)c1cnc(N)s1)C(=O)O (stereo not drawn) | > 128 µg/mL |
| CC(C)(O/N=C(\C(=O)NC1C(=O)N2C(C(=O)[O-])=C(CSc3nc(N)cc[n+]3N)CSC12)c1cnc(N)s1)C(=O)O (stereo not drawn) | 2 µg/mL (≈ 3.28 µM) |

What follows are compounds tested on Enterobacter cloacae (assay: In vitro minimum inhibitory concentration for Enterobacter cloacae (ATCC-27508) by agar dilution method). Settings: Enterobacter cloacae; read-out: MIC.
Assay type: functional
Summary of the method: as §1

| Compound | MIC |
| --- | --- |
| C[n+]1c(O)cc(O)nc1SCC1=C(C(=O)[O-])N2C(=O)C(NC(=O)/C(=N\OC(C)(C)C(=O)O)c3cnc(N)s3)C2SC1 (stereo not drawn) | 1 µg/mL (≈ 1.6 µM) |
| CCn1cc[n+]2c(SCC3=C(C(=O)[O-])N4C(=O)C(NC(=O)/C(=N\OC(C)(C)C(=O)O)c5cnc(N)s5)C4SC3)nc(N)cc12 (stereo not drawn) | 0.02 µg/mL (≈ 0.0302 µM) |
| CC(C)(O/N=C(\C(=O)NC1C(=O)N2C(C(=O)O)=C(CSc3nccc(O)n3)CSC12)c1cnc(N)s1)C(=O)O (stereo not drawn) | 4 µg/mL (≈ 6.72 µM) |
| CC(C)(O/N=C(\C(=O)NC1C(=O)N2C(C(=O)[O-])=C(CSc3nc(N)cc[n+]3N)CSC12)c1cnc(N)s1)C(=O)O (stereo not drawn) | 0.02 µg/mL (≈ 0.0328 µM) |

Each compound was assayed on Pseudomonas aeruginosa (assay: In vitro minimum inhibitory concentration for Pseudomonas aeruginosa (ATCC 10145) by agar dilution method). Settings: not given.
Assay type: functional
Summary of the method: as §1

| Compound | MIC |
| --- | --- |
| C[n+]1c(O)cc(O)nc1SCC1=C(C(=O)[O-])N2C(=O)C(NC(=O)/C(=N\OC(C)(C)C(=O)O)c3cnc(N)s3)C2SC1 (stereo not drawn) | 32 µg/mL (≈ 51.1 µM) |
| CCn1cc[n+]2c(SCC3=C(C(=O)[O-])N4C(=O)C(NC(=O)/C(=N\OC(C)(C)C(=O)O)c5cnc(N)s5)C4SC3)nc(N)cc12 (stereo not drawn) | 4 µg/mL (≈ 6.04 µM) |
| CC(C)(O/N=C(\C(=O)NC1C(=O)N2C(C(=O)O)=C(CSc3nccc(O)n3)CSC12)c1cnc(N)s1)C(=O)O (stereo not drawn) | > 128 µg/mL |
| CC(C)(O/N=C(\C(=O)NC1C(=O)N2C(C(=O)[O-])=C(CSc3nc(N)cc[n+]3N)CSC12)c1cnc(N)s1)C(=O)O (stereo not drawn) | 2 µg/mL (≈ 3.28 µM) |

What follows are compounds tested on Klebsiella aerogenes (assay: In vitro minimum inhibitory concentration for Enterobacter aerogenes (ATCC-29751) by agar dilution method). Settings: Klebsiella aerogenes; read-out: MIC.
Assay type: functional
Summary of the method: as §1

| Compound | MIC |
| --- | --- |
| C[n+]1c(O)cc(O)nc1SCC1=C(C(=O)[O-])N2C(=O)C(NC(=O)/C(=N\OC(C)(C)C(=O)O)c3cnc(N)s3)C2SC1 (stereo not drawn) | 16 µg/mL (≈ 25.6 µM) |
| CCn1cc[n+]2c(SCC3=C(C(=O)[O-])N4C(=O)C(NC(=O)/C(=N\OC(C)(C)C(=O)O)c5cnc(N)s5)C4SC3)nc(N)cc12 (stereo not drawn) | 2 µg/mL (≈ 3.02 µM) |
| CC(C)(O/N=C(\C(=O)NC1C(=O)N2C(C(=O)O)=C(CSc3nccc(O)n3)CSC12)c1cnc(N)s1)C(=O)O (stereo not drawn) | 32 µg/mL (≈ 53.7 µM) |
| CC(C)(O/N=C(\C(=O)NC1C(=O)N2C(C(=O)[O-])=C(CSc3nc(N)cc[n+]3N)CSC12)c1cnc(N)s1)C(=O)O (stereo not drawn) | 0.5 µg/mL (≈ 0.82 µM) |

The compounds below were run on Staphylococcus aureus (assay: In vitro minimum inhibitory concentration for Staphylococcus aureus (ATCC 6538p) by agar dilution method). Settings: Staphylococcus aureus, ATCC 6538p; read-out: MIC.
Assay type: functional
Summary of the method: as §1

| Compound | MIC |
| --- | --- |
| C[n+]1c(O)cc(O)nc1SCC1=C(C(=O)[O-])N2C(=O)C(NC(=O)/C(=N\OC(C)(C)C(=O)O)c3cnc(N)s3)C2SC1 (stereo not drawn) | > 128 µg/mL |
| CCn1cc[n+]2c(SCC3=C(C(=O)[O-])N4C(=O)C(NC(=O)/C(=N\OC(C)(C)C(=O)O)c5cnc(N)s5)C4SC3)nc(N)cc12 (stereo not drawn) | 4 µg/mL (≈ 6.04 µM) |
| CC(C)(O/N=C(\C(=O)NC1C(=O)N2C(C(=O)O)=C(CSc3nccc(O)n3)CSC12)c1cnc(N)s1)C(=O)O (stereo not drawn) | > 128 µg/mL |
| CC(C)(O/N=C(\C(=O)NC1C(=O)N2C(C(=O)[O-])=C(CSc3nc(N)cc[n+]3N)CSC12)c1cnc(N)s1)C(=O)O (stereo not drawn) | 8 µg/mL (≈ 13.1 µM) |
